How the values were obtained:
Liver [1] = assay: Drug metabolism in rat liver microsomes assessed as (E)-2-cyano-3-(furan-3-yl)acrylic acid formation at 40 mM in presence of NADPH-cofactor measured after 24 hrs by HPLC analysis; assay type: ADME, microsome; conditions: 40000 µM
Outline: (§1)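 Incubation mix: rat liver microsomes (20 mg/mL stock), phosphate buffer pH 7.4 and NADPH (40 mM stock). Drug was added from a 40 mM DMSO stock. Samples were vortexed and incubated at 37 °C with stirring.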

[2] = molecular target: T1, Potassium channel subfamily K member 2 (Homo sapiens) (UniProt O95069); assay: Agonist activity at human TREK1 expressed in HEK293 cells assessed as increase in K+ current at 100 uM measured at +60 mV by whole-cell patch clamp method relative to control; assay type: cell-based
T1 sequence (whole entry): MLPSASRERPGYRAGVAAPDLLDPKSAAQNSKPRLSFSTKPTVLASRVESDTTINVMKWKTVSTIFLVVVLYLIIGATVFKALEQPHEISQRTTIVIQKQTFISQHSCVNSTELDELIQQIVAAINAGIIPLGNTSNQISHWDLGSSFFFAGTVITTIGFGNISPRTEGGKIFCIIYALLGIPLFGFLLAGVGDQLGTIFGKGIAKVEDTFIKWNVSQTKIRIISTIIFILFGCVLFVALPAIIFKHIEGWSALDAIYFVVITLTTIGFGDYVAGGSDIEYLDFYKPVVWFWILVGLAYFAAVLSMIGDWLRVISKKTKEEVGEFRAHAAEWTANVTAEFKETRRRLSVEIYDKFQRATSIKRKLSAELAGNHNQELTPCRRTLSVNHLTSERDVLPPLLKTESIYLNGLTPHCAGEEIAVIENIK
Outline: (§2)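 Human TREK-1 (kcnk2) in pIRES2-eGFP was stably expressed in HEK-293 cells under G418 selection, and cells were used 4–48 h after plating. Bath (mM): 140 NaCl, 10 TEA-Cl, 5 KCl, 3 MgCl2, 1 CaCl2, 10 HEPES, pH 7.4. Pipette (mM): 155 KCl, 3 MgCl2, 5 EGTA, 10 HEPES, pH 7.2. Holding was −80 mV, with a step to −100 mV then a 400 ms ramp to +60 mV every 5 s. Read-out was the ratio Imax/I0 taken from I/V curves. Stocks were 20 mM in DMSO.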

Mus musculus [3] = assay: Antinociceptive activity in CD1 mouse assessed as inhibition of acetic acid-induced writhes at 10 mg/kg, sc pretreated for 15 mins followed by acetic acid challenge measured within 20 mins relative to control; assay type: functional
Outline: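 Male CD1 mice (20-25 g), n=8 per group, dosed at 10 mg/kg s.c. or with vehicle (5% Tween 80 in 0.9% saline). Dosing was 15 min before i.p. 0.6% acetic acid (10 mL/kg). Abdominal writhes were counted for 20 min. Effect = (mean control writhes − mean test writhes)/mean control writhes ×100.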

[4] = Half life in rat liver microsomes at 40 mM in presence of NADPH-cofactor by HPLC analysis; assay type: ADME, microsome
Mus musculus [5] = assay: Antinociceptive activity in CD1 mouse assessed as increase in thermal-stimulus induced paw withdrawal latency at 60 mg/kg, sc measured after 30 mins by hot plate method relative to control; assay type: functional
Outline: (§3)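 Male CD1 mice (20-25 g), n=8 per group, given 60 mg/kg s.c. After 5 min acclimatization on a plate at room temperature, mice were placed on a 52 °C hotplate. Latency to forepaw or hindpaw licking or hindpaw flicking was recorded, with a 30 s cut-off. Latency was taken after two consecutive stable baselines, then 30 and 45 min post-dose. Effect = (postdrug − predrug latency)/predrug latency ×100.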

Mus musculus [6] = assay: Antinociceptive activity in CD1 mouse assessed as increase in thermal-stimulus induced paw withdrawal latency at 60 mg/kg, sc measured after 45 mins by hot plate method relative to control; assay type: functional; outline: as §3
[7] = molecular target: T2, Potassium channel subfamily K member 2 (Bos taurus) (UniProt Q8HY88); assay: Agonist activity at TREK1 in bovine AZF cells assessed as increase in K+ current at 40 uM by whole-cell patch clamp method relative to control; assay type: cell-based
T2 sequence (whole entry): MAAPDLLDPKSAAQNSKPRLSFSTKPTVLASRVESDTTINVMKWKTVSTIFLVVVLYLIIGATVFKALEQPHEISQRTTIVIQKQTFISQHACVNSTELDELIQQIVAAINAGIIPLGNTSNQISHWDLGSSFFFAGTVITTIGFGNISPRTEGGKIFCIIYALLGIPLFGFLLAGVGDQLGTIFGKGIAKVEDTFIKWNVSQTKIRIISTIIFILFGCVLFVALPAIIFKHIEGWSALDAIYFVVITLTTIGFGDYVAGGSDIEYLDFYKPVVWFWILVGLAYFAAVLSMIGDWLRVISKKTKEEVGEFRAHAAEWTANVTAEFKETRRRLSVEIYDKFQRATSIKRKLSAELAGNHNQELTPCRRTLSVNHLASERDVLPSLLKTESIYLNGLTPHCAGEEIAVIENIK

[8] = molecular target: T1, Potassium channel subfamily K member 2 (Homo sapiens); assay: Agonist activity at human TREK1 expressed in xenopus oocytes assessed as increase in K+ current at 20 uM measured at 0 mV by double microelectrode method relative to control; assay type: cell-based
Liver [9] = assay: Drug metabolism in rat liver microsomes assessed as (E)-2-Cyano-3-(3,4-dihydroxyphenyl)acrylic acid formation at 40 mM in presence of NADPH-cofactor measured after 24 hrs by HPLC analysis; assay type: ADME, microsome; conditions: 40000 µM; outline: as §1
Mus musculus [10] = assay: Antinociceptive activity in wild-type C57Bl/6J mouse assessed as increase in thermal-stimulus induced paw withdrawal latency at 60 mg/kg, sc measured after 30 mins by hot plate method relative to control; assay type: functional
Outline: (§4)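 TREK-1−/− and wild-type C57Bl/6J littermates came from heterozygous crosses, n=7. Dose was 60 mg/kg s.c. The 52 °C hotplate measured paw-lick latency, 30 s cut-off, with baseline from two stable pre-dose latencies.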

Mus musculus [11] = assay: Antinociceptive activity in wild-type C57Bl/6J mouse assessed as increase in thermal-stimulus induced paw withdrawal latency at 60 mg/kg, sc measured after 45 mins by hot plate method relative to control; assay type: functional; outline: as §4
Mus musculus [12] = assay: Antinociceptive activity in TREK1 deficient C57Bl/6J mouse assessed as increase in thermal-stimulus induced paw withdrawal latency at 60 mg/kg, sc measured after 30 mins by hot plate method relative to control; assay type: functional; outline: as §4
Mus musculus [13] = assay: Antinociceptive activity in TREK1 deficient C57Bl/6J mouse assessed as increase in thermal-stimulus induced paw withdrawal latency at 60 mg/kg, sc measured after 45 mins by hot plate method relative to control; assay type: functional; outline: as §4
Mus musculus [14] = assay: In vivo activation of TREK1 in C57Bl/6J mouse assessed as increase in thermal-stimulus induced paw withdrawal latency at 60 mg/kg, sc measured after 30 mins by hot plate method relative to control; assay type: functional; outline: as §4
Mus musculus [15] = assay: In vivo activation of TREK1 in C57Bl/6J mouse assessed as increase in thermal-stimulus induced paw withdrawal latency at 60 mg/kg, sc measured after 45 mins by hot plate method relative to control; assay type: functional; outline: as §4
Mus musculus [16] = assay: Antinociceptive activity in CD1 mouse assessed as increase in thermal-stimulus induced paw withdrawal latency at 3 mg/kg, sc measured after 30 mins by hot plate method relative to control; assay type: functional
Outline: (§5)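 Male CD1 mice (20–25 g), groups of 8, scored blind. After 5 min on a room-temperature plate, mice are placed on a 52 °C hotplate. Latency is the time to licking of fore- or hindpaws or flicking of hindpaws, with a 30 s cut-off. Two consecutive stable baseline latencies are taken, then latency is read 30 and 45 min after s.c. injection. % effect = (post − pre)/pre × 100.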

Mus musculus [17] = assay: Antinociceptive activity in CD1 mouse assessed as increase in thermal-stimulus induced paw withdrawal latency at 3 mg/kg, sc measured after 45 mins by hot plate method relative to control; assay type: functional; outline: as §5
[18] = molecular target: Potassium channel subfamily K member 9 (Homo sapiens) (UniProt Q9NPC2); assay: Agonist activity at TASK3 (unknown origin) expressed in HEK293 cells assessed as increase in K+ current at 10 uM measured at +60 mV by whole-cell patch clamp method relative to control; assay type: cell-based
[19] = molecular target: T3, Potassium channel subfamily K member 4 (Homo sapiens) (UniProt Q9NYG8); assay: Agonist activity at TRAAK (unknown origin) expressed in HEK293 cells assessed as increase in K+ current at 10 uM measured at +60 mV by whole-cell patch clamp method relative to control; assay type: cell-based
T3 sequence (whole entry): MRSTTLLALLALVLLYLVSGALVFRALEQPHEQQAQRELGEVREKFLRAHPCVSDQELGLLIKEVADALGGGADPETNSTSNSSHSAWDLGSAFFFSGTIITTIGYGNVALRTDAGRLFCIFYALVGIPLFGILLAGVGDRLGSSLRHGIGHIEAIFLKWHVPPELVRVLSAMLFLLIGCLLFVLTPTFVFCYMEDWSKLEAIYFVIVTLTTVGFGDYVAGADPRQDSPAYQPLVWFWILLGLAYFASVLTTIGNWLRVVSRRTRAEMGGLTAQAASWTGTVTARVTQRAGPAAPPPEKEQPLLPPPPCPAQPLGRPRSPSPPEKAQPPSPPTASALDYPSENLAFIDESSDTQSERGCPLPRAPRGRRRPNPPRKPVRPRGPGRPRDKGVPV

[20] = molecular target: T1, Potassium channel subfamily K member 2 (Homo sapiens); assay: Agonist activity at human TREK1 expressed in HEK293 cells assessed as increase in K+ current at 10 uM measured at +60 mV by whole-cell patch clamp method relative to control; assay type: cell-based; outline: as §2
[21] = molecular target: T4, Potassium channel subfamily K member 10 (Homo sapiens) (UniProt P57789); assay: Agonist activity at TREK-2 (unknown origin) expressed in HEK293 cells assessed as increase in K+ current at 10 uM measured at +60 mV by whole-cell patch clamp method relative to control; assay type: cell-based
T4 sequence (whole entry): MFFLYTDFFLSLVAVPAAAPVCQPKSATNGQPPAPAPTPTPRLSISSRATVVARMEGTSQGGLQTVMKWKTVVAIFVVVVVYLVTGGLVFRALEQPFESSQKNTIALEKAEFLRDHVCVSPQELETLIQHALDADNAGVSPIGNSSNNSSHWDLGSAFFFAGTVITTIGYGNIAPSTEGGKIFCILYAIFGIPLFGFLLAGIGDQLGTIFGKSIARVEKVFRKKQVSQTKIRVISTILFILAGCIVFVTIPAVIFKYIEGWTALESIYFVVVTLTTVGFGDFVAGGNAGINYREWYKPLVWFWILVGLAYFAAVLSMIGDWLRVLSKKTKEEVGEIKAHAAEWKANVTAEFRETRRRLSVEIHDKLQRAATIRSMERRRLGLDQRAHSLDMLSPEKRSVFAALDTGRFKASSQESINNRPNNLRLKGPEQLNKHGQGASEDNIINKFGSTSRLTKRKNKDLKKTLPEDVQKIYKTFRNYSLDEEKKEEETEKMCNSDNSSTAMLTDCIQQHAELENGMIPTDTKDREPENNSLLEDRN

Sequence of Potassium channel subfamily K member 9 (Homo sapiens) (Q9NPC2 whole entry): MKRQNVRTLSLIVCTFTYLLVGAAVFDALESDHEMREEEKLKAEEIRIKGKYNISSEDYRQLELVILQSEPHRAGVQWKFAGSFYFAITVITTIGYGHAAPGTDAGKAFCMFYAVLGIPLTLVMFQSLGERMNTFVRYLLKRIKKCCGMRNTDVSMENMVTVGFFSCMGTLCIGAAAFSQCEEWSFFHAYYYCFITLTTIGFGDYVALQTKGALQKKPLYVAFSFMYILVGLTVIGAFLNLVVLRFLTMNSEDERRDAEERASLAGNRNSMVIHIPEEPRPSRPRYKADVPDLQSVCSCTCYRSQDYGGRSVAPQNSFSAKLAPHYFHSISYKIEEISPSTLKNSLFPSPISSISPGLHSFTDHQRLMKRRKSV

Structure (SMILES)	fold change (FC) [2]	inhibition in vivo at 10 mg/kg (Mus musculus [3]) [%]	half-life [4] [min]	Activity (Mus musculus [5]) [%]	Activity (Mus musculus [6]) [%]	fold change (FC) [7]	Activity (Mus musculus [10]) [%]	Activity (Mus musculus [11]) [%]	Activity (Mus musculus [12]) [%]	Activity (Mus musculus [13]) [%]	Activity (Mus musculus [14]) [%]	Activity (Mus musculus [15]) [%]	other results
CCOC(=O)/C(C#N)=C/c1ccoc1	2.09	55.9	< 4	28.4	11.9								Drug metabolism (Liver [1]): Metabolite_Detected
CCOC(=O)/C(C#N)=C/c1ccc(O)c(O)c1	1.54	57.8	< 4	34.6	21.8	1							fold change (FC) [8]: 2.76; Drug metabolism (Liver [9]): Metabolite_Detected
O=C(O)/C=C/c1ccc(O)c(O)c1						1							
CN1CC[C@]23c4c5ccc(O)c4O[C@H]2[C@@H](O)C=C[C@H]3[C@H]1C5 [MORPHINE]							98.6	124.5	86.7	94.6	12.6	24.3	Activity (Mus musculus [16]): 185%; Activity (Mus musculus [17]): 159.7%
N#C/C(=C\c1cc2ccccc2[nH]1)C(=O)Nc1ccccc1		52		49.5	49.5		27.9	39.2	18.7	51.2	33	0	fold change (FC) [18]: 1.2; fold change (FC) [19]: 0.9; fold change (FC) [20]: 2.16 to 2.2; fold change (FC) [21]: 1.6

— ChEMBL document CHEMBL3992520, “Development of the First Two-Pore Domain Potassium Channel TWIK-Related K+ Channel 1-Selective Agonist Possessing in Vivo Antinociceptive Activity” (J Med Chem, 2017)
